According to ChEMBL document CHEMBL4270598, “Synthesis and discovery of a drug candidate for treatment of idiopathic pulmonary fibrosis through inhibition of TGF-β1 pathway” (Eur J Med Chem, 2018):
Values belong to the molecule of their own block, whether it stands above or below them. Active and inactive are the calls of the source. The rule behind the calls is not given here.

Assays:
[1] = biological target: T1, Transforming growth factor beta-1 proprotein/Mothers against decapentaplegic homolog 3 (Mus musculus) (UniProt P04202+Q8BUN5); test: Inhibition of TGF-beta1/smad3 signaling pathway in mouse NIH/3T3 cells at 10 uM after 18 hrs by CAGA-luciferase reporter gene assay relative to control; type: cell-based
Method in brief: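 CAGA12-luciferase stably transfected NIH3T3 cells plated overnight. Treated with TGF-β1 (5 ng/mL) with or without compound at 10 µM in DMEM containing 0.1% FBS for 18 h. Lysate luminescence integrated over the first 20 s. Inhibition ratio calculated from TGF-β1-stimulated signal of treated versus control wells; mean of three independent experiments.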

[2] = biological target: T1, Transforming growth factor beta-1 proprotein/Mothers against decapentaplegic homolog 3 (Mus musculus); test: Inhibition of TGF-beta1/smad3 signaling pathway in mouse NIH/3T3 cells at 5 to 40 uM after 18 hrs by CAGA-luciferase reporter gene assay; type: cell-based
Method in brief: (§1)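 CAGA12-luciferase NIH3T3 cells stimulated with TGF-β1 (5 ng/mL) in 0.1% FBS DMEM alongside compound at 5, 10, 20 and 40 µM for 18 h. Lysate luciferase read over the first 20 s. Triplicate.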

[3] = biological target: Transforming growth factor beta-1 proprotein (Mus musculus) (UniProt P04202); test: Inhibition of TGF-beta1 in mouse Mlg cells assessed as reduction in cell migration at 10 uM after 24 hrs by wound healing based light microscopy
Method in brief: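 Confluent Mlg monolayers scratched to a 100-µm wound. Cells then cultured in serum-free medium with or without TGF-β1 (5 ng/mL) and compound at 10 µM. Light-microscope images taken at 0, 12 and 24 h; wound area expressed relative to the initial scratch.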

[4] = biological target: Transforming growth factor beta-1 proprotein (Mus musculus) (UniProt P04202); test: Inhibition of TGF-beta1 in mouse Mlg cells assessed as decrease in cell viability at 10 uM after 24 hrs by MTT assay; type: cell-based
Method in brief: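 Mlg cells exposed to TGF-β1 (5 ng/mL) with or without compound at 10 µM for 24 h; DMSO-treated cells served as control. MTT added for 4 h, then DMSO, and absorbance read. Viability normalized to control as 100%. Triplicate.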

[5] = biological target: Transforming growth factor beta-1 proprotein (Mus musculus) (UniProt P04202); test: Inhibition of TGF-beta1 in mouse Mlg cells assessed as reduction in Col1a1 mRNA expression level at 10 uM after 24 hrs by qRT-PCR method; type: cell-based
Method in brief: (§2)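 Mlg lung fibroblasts treated with or without TGF-β1 (5 ng/mL) plus compound at 10 µM for 24 h. α-SMA, Col1a1 and Fn1 mRNA measured by real-time PCR with β-actin reference primers. n=3.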

[6] = biological target: Transforming growth factor beta-1 proprotein (Mus musculus) (UniProt P04202); test: Inhibition of TGF-beta1 in mouse Mlg cells assessed as reduction in alpha-SMA mRNA expression level at 10 uM after 24 hrs by qRT-PCR method; type: cell-based; method in brief: as §2
[7] = biological target: Transforming growth factor beta-1 proprotein (Mus musculus) (UniProt P04202); test: Inhibition of TGF-beta1 in mouse Mlg cells assessed as reduction in fibronectin mRNA expression level at 10 uM after 24 hrs by qRT-PCR method; type: cell-based; method in brief: as §2
Mus musculus [8] = test: Antifibrotic activity in bleomycin-induced pulmonary fibrosis in C57BL/6 mouse model assessed as fibrotic area in lungs at 100 mg/kg, po qd administered from day 7 to 14 by hematoxylin-eosin staining based fluorescence microscopy; type: functional
Method in brief: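 Male C57BL/6 mice (7-8 weeks, n=5/group) given intratracheal bleomycin 2 U/kg under chloral hydrate anaesthesia. Dosing at 100 mg/kg daily from day 7 to day 14, sacrifice at day 14. Left lungs formalin-fixed, paraffin-embedded, 5 µm sections HE-stained. Fibrosis ratio taken as fibrotic-region pixels over total lung pixels.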

[9] = biological target: T1, Transforming growth factor beta-1 proprotein/Mothers against decapentaplegic homolog 3 (Mus musculus); test: Inhibition of TGF-beta1/smad3 signaling pathway in mouse NIH/3T3 cells assessed as decrease in ECM production at 10 uM after 24 hrs; type: cell-based
Mus musculus [10] = test: In vivo inhibition of TGF-beta1/smad3 signaling pathway in bleomycin-induced pulmonary fibrosis in C57BL/6 mouse model assessed as decrease in smad3 phosphorylation level in lung tissue at 100 mg/kg, po qd administered from day 7 to 14 by immunohistochemical analysis; type: functional, organism-based
Method in brief: (§3)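 Lungs from bleomycin-challenged C57BL/6 mice (2 U/kg intratracheal; 100 mg/kg daily, days 7-14) were paraffin-embedded and dewaxed. Citrate (0.01 M) microwave antigen retrieval, then 5% serum block. Primary antibodies overnight at 4 °C: α-SMA 1:200, collagen I 1:100, p-Smad3 1:50. Secondary antibody 1 h at room temperature, then hematoxylin counterstain and microscopy.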

[11] = biological target: T1, Transforming growth factor beta-1 proprotein/Mothers against decapentaplegic homolog 3 (Mus musculus); test: Inhibition of TGF-beta1/smad3 signaling pathway in mouse NIH/3T3 cell extract assessed as decrease in Smad3 phosphorylation at 10 uM after 30 mins by Western blot analysis; type: protein assay
[12] = biological target: T1, Transforming growth factor beta-1 proprotein/Mothers against decapentaplegic homolog 3 (Mus musculus); test: Inhibition of TGF-beta1/smad3 signaling pathway in mouse NIH/3T3 cells at 40 uM after 18 hrs by CAGA-luciferase reporter gene assay; type: cell-based; method in brief: as §1
Mus musculus [13] = test: In vivo inhibition of TGF-beta1/smad3 signaling pathway in bleomycin-induced pulmonary fibrosis in C57BL/6 mouse model assessed as decrease in Col1 protein expression level in lung tissue at 100 mg/kg, po qd administered from day 7 to 14 by Western blot analysis; type: functional, organism-based
Mus musculus [14] = test: In vivo inhibition of TGF-beta1/smad3 signaling pathway in bleomycin-induced pulmonary fibrosis in C57BL/6 mouse model assessed as decrease in alpha-SMA level in lung tissue at 100 mg/kg, po qd administered from day 7 to 14 by immunohistochemical analysis; type: functional, organism-based; method in brief: as §3
[15] = biological target: T1, Transforming growth factor beta-1 proprotein/Mothers against decapentaplegic homolog 3 (Mus musculus); test: Inhibition of TGF-beta1/smad3 signaling pathway in mouse NIH/3T3 cell extract assessed as decrease in alpha-SMA protein expression at 10 uM after 24 hrs by Western blot analysis
Mus musculus [16] = test: Antifibrotic activity in bleomycin-induced pulmonary fibrosis in C57BL/6 mouse model assessed as decrease in collagen content in lung at 100 mg/kg, po qd administered from day 7 to 14 by spectrophotometric method; type: functional, organism-based
Method in brief: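 Bleomycin model as above: 2 U/kg intratracheal in male C57BL/6 mice, 100 mg/kg daily from day 7 to day 14. Right lungs collected at day 14, dried and acid-hydrolysed, filtered, and pH adjusted to 6.5-8.0. Hydroxyproline then measured by chloramine-T spectrophotometry.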

Mus musculus [17] = test: In vivo inhibition of TGF-beta1/smad3 signaling pathway in bleomycin-induced pulmonary fibrosis in C57BL/6 mouse model assessed as decrease in Col1 level in lung tissue at 100 mg/kg, po qd administered from day 7 to 14 by immunohistochemical analysis; type: functional, organism-based; method in brief: as §3

T1 sequence (P04202 279-390 limits assumed): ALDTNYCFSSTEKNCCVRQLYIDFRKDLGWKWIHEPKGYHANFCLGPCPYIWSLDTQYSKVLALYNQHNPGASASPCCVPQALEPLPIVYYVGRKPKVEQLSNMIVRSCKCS
T1 sequence (Q8BUN5 2-425 partner limits assumed): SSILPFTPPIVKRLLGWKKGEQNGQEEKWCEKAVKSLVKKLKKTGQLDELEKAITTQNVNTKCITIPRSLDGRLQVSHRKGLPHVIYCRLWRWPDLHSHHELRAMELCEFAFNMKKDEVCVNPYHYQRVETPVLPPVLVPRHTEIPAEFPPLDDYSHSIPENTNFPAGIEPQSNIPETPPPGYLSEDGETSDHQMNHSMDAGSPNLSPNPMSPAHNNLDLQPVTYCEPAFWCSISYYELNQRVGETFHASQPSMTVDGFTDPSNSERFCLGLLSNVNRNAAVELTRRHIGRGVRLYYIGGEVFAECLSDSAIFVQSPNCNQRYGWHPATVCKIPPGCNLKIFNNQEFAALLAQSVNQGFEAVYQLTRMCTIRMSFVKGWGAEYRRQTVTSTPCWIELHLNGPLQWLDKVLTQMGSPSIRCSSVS
Chain of Transforming growth factor beta-1 proprotein (Mus musculus) (P04202 whole entry): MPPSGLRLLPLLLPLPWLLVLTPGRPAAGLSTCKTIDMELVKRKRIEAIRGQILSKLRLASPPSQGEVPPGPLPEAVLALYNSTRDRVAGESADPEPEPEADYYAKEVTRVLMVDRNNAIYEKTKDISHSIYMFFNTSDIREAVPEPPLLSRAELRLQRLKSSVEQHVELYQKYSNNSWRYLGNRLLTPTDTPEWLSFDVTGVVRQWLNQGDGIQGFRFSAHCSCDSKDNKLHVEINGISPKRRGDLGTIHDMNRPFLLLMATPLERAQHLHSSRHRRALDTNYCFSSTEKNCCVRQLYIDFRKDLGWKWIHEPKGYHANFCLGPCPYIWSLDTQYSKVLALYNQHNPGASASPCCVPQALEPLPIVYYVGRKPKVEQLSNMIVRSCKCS

inhibition [1]: 26.7%
SMILES: C=C1C(=O)O[C@@H]2C[C@@]3(C)CC[C@@H](OC(=O)c4ccccc4)[C@]4(CO4)[C@@H]3C[C@H]12

inhibition [2]: Active
SMILES: C=C1[C@H](O)CC[C@]2(C)C[C@H]3OC(=O)[C@@H](CN(C)C)[C@H]3C[C@@H]12

inhibition [1]: 22%
SMILES: C=C1C(=O)O[C@@H]2C[C@@]3(C)CC[C@@H](OC(=O)[C@@H](NC(=O)OC(C)(C)C)C(C)C)C(=C)[C@@H]3C[C@H]12

inhibition [1]: -7.65%
SMILES: C=C1C(=O)O[C@@H]2C[C@@]3(C)CC[C@@H](OC(=O)CCCCCCC)[C@]4(CO4)[C@@H]3C[C@H]12

inhibition [1]: 13.5%
SMILES: C=C1C(=O)O[C@@H]2C[C@@]3(C)CC[C@@H](OC(=O)/C=C/CCC)[C@]4(CO4)[C@@H]3C[C@H]12

inhibition [1]: 17.1%
SMILES: C=C1C(=O)O[C@@H]2C[C@@]3(C)CC[C@@H](OC(=O)[C@@H](NC(=O)OC(C)(C)C)C(C)C)[C@]4(CO4)[C@@H]3C[C@H]12

inhibition [1]: 6.65%
SMILES: C#CCCCC(=O)O[C@@H]1CC[C@]2(C)C[C@H]3OC(=O)C(=C)[C@H]3C[C@H]2[C@@]12CO2

inhibition [1]: 3.67%
SMILES: C=C1C(=O)O[C@@H]2C[C@@]3(C)CC[C@@H](OC(=O)CP(=O)(OCC)OCC)[C@]4(CO4)[C@@H]3C[C@H]12

inhibition [1]: 2.24%
SMILES: C=C1C(=O)O[C@@H]2C[C@@]3(C)CCC(=O)C(=C)[C@@H]3C[C@H]12

inhibition [1]: -2.36%
SMILES: C=C1C(=O)O[C@@H]2C[C@@]3(C)CC[C@@H](OC(C)=O)[C@]4(CO4)[C@@H]3C[C@H]12

inhibition [3]: Active | inhibition [1]: 71.3% | inhibition [5]: Active
SMILES: C=C1C(=O)O[C@@H]2C[C@@]3(C)CC[C@@H](OC(=O)/C=C/C(=O)OCC)[C@]4(CO4)[C@@H]3C[C@H]12
inhibition [4]: Active

inhibition [2]: Active
SMILES: CN(C)C[C@@H]1C(=O)O[C@@H]2C[C@@]3(C)CC[C@@H](OC(=O)C4=CCCCC4)[C@]4(CO4)[C@@H]3C[C@H]12

inhibition [1]: 4.63%
SMILES: C=C1C(=O)O[C@@H]2C[C@@]3(C)CC[C@@H](OC(=O)C4CC4)C(=C)[C@@H]3C[C@H]12

inhibition [1]: 27.8%
SMILES: C=C1C(=O)O[C@@H]2C[C@@]3(C)CC[C@@H](O[Si](C)(C)C(C)(C)C)C(=C)[C@@H]3C[C@H]12

inhibition [1]: 3.08%
SMILES: C=C1C(=O)O[C@@H]2C[C@@]3(C)CCC[C@]4(CO4)[C@@H]3C[C@H]12

inhibition [1]: 6.58%
SMILES: C=C1C(=O)O[C@@H]2C[C@@]3(C)CC[C@@H](OC(C)=O)C(=C)[C@@H]3C[C@H]12

inhibition [3]: Active | inhibition [6]: Active | inhibition [7]: Active | inhibition [1]: 46% | inhibition [5]: Active
SMILES: C=C1C(=O)O[C@@H]2C[C@@]3(C)CC[C@@H](O)[C@]4(CO4)[C@@H]3C[C@H]12
inhibition [4]: Active

inhibition [3]: inactive | inhibition [1]: 34.8%
SMILES: C=C1C(=O)O[C@@H]2C[C@@]3(C)CC[C@@H](OC(=O)C4=CCCCC4)[C@]4(CO4)[C@@H]3C[C@H]12

inhibition [3]: Active | inhibition [7]: Active | inhibition [1]: 61.9% | inhibition [5]: Active
SMILES: C=C1C(=O)O[C@@H]2C[C@@]3(C)CC[C@@H](O)C(=C)[C@@H]3C[C@H]12
inhibition [4]: Active

inhibition [3]: Active | inhibition [6]: Active | inhibition [7]: Active | inhibition [1]: 77.7% | inhibition [5]: Active
SMILES: C=C1C(=O)O[C@@H]2C[C@@]3(C)CCC[C@H](C)[C@@]34O[C@H]4[C@H]12
inhibition [4]: Active

SMILES: CCOC(=O)/C=C/C(=O)O[C@@H]1CC[C@]2(C)C[C@H]3OC(=O)[C@@H](CN(C)C)[C@H]3C[C@H]2[C@@]12CO2.O=C(O)/C=C/C(=O)O
Activity (Mus musculus [8]): 53.5% | inhibition [9]: Active | inhibition (Mus musculus [10]): Active | inhibition [11]: Active | inhibition [12]: Active | inhibition (Mus musculus [13]): Active | inhibition (Mus musculus [14]): Active | inhibition [15]: Active | Activity (Mus musculus [16]): Active | inhibition (Mus musculus [17]): Active
